Hits are enriched below; roughly 2.6% of the tested compounds scored in any of these assays.
Runt-SMMHC FRET: blocks binding of human RUNX1 Runt domain to CBFb-SMMHC. 220,000 compounds, 0.74% hits. Q01196+Q13951. inhibition, % at 20 µM. Cerulean-Runt/Venus-CBFb-SMMHC FRET ratio 530/480, 1 h. AID 1434;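 active means mean inhibition across duplicate retests at 20 µM reaching about 50%, limit read from the data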;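 further: 0% = DMSO wells and 100% = wells with excess untagged CBFb-SMMHC; inhibitors lower the FRET ratio by blocking Runt binding to CBFb-SMMHC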
RanGTP-Impb inh: inhibitors of RanGTP-importin-beta interaction, primary screen, biochemical, FRET, CFP-Ran, YFP-importin-beta, homogeneous; cell-free CFP-Ran/YFP-importin-beta FRET ratio; 300,000 compounds, 1.1% hits; AID 2216; inhibition, % (test concentration not listed);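 active means more than half of the replicate wells show a fall in the fluorescence ratio signal beyond about 16%, limit read from the data, passing the limit was not always enough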;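 further: 0% = DMSO wells and 100% = Ran loaded with GDP instead of GTP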
Runt-CBFb FRET: Runt domain-CBFb interaction inhibition. AID 1496. Q01196+Q13951. 220,000 compounds, 0.46% hits. Cerulean-Runt/Venus-CBFb FRET ratio 530/480, 1 h. inhibition, % at 20 µM;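 active means inhibition over about 50% at 20 µM in the single-dose screen, limit read from the data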;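 further: 0% = DMSO wells and 100% = excess unlabeled CBFb competitor control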
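Measured by: fluorescence energy transfer, 422 nm excitation, 530/480 nm emission; Assay system: Cerulean-Runt domain; Medium: Tris pH 7.5 buffer with BSA; Measure: loss of energy transfer signal; Controls: 5 µM unlabeled CBFb as full-inhibition high control; Incubation: protein complex preformed 1 h, compound exposure 1 h, room temperature, dark.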
IMP-1 inhibitor: inhibitors of Pseudomonas aeruginosa IMP-1 metallo-beta-lactamase. purified IMP-1, nitrocefin hydrolysis, epi-absorbance fluorescence. inhibition, % at 5.6 µM. 290,000 compounds, 0.45% hits. AID 1556;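 active means inhibition above the mean plus 3 SD of all compounds in the same screening run, cut at about 4.5% in these data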;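 further: 0% = IMP-1 with DMSO and 100% = DMSO wells lacking enzyme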
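System – purified recombinant IMP-1 beta-lactamase · Input – IMP-1 dispensed at 0.2 nM · Timing – 15 min preincubation plus 25 min reaction at 25 °C · Signal – Epi-absorbance fluorescence, 480 nm excitation, 530 nm emission · Measure – percent IMP-1 inhibition derived from blank-referenced optical density · Controls – Enzyme-plus-DMSO low control, enzyme-free DMSO high control · Replication – singlicate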
VIM-2 inhibitor: blocks Pseudomonas aeruginosa VIM-2 metallo-beta-lactamase; purified VIM-2, nitrocefin hydrolysis, epi-absorbance fluorescence; inhibition, % at 5.6 µM; 290,000 compounds, 0.89% hits; AID 1527;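 active means inhibition above the mean of all tested compounds plus 3 SD, cutoff set per screening run, cut at about 7.5% in these data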;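 further: red hydrolysis product quenches plate fluorescence so inhibitors raise well fluorescence; 0% = enzyme with DMSO and 100% = DMSO without enzyme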
YIC FRET counter: counter-screen: alters YIC FRET probe signal; shares compounds with RanGTP-Impb inh; Purified YIC probe, intramolecular FRET ratio YFP/CFP; IC50, µM; 1,000 compounds, 40% hits;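 active means fitted half-maximal inhibitory concentration no more than tenfold above the top dose tested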
An asterisk follows results filed as active; ? = inconclusive; . = no result shown.

SMILES	Runt-SMMHC FRET	RanGTP-Impb inh	Runt-CBFb FRET	IMP-1 inhibitor	VIM-2 inhibitor	YIC FRET counter
CCN(CC)c1ccc(/C=C(\C#N)C(N)=S)cc1	-27.7	3.2	-18.4	-1.4	-0.8	.
COc1cccc(CN2CC(C(=O)N(C)Cc3ccnc4ccccc34)CCC2=O)c1 (stereo not given)	.	0.8	.	-3.6	-1.7	.
CCN(C(=O)c1ccc(Cl)cc1[N+](=O)[O-])c1ccccc1C	1.6	19.0*	0.0	-1.1	-1.1	>50
Cc1cccn2c(=O)c(/C=C(\C#N)C(N)=O)c(Oc3ccccc3)nc12	118.8*	24.7*	11.1	-2.4	-1.3	1.58*
CC(C)(C)c1ccc(NC(=O)CCNC(=O)c2ccco2)cc1	.	-1.7	.	-4.2	-4.8	.
COc1ccc(/C=N/NC(=O)c2sc3nc(C)cc(C)c3c2N)cc1	35.2	22.8*	18.9	0.3	0.3	6.59*
N=c1c(S(=O)(=O)c2ccc(Br)cc2)cc2c(=O)n3ccccc3nc2n1C1CCCCC1	.	21.8*	.	1.0	-1.8	>50
COC(=O)C1=CN(Cc2cccs2)C=C(C(=O)OC)C1c1ccc(OC)cc1OC	91.1*	39.9*	105.2*	-2.8	-2.7	6.99*
Clc1ccc(-c2nnc3sc(-c4ccccn4)nn23)cc1	1.6	.	-1.3	-4.8	-1.1	.
COc1ccccc1C(=O)NC(=S)Nc1ccc(N2CCCC2)cc1	1.7	19.7*	1.3	-2.8	-1.9	>50
Clc1ccc(-c2ncc3ccccn23)cc1	.	26.1*	.	-2.3	-3.4	>50
Clc1cccc(-c2ccc(C=Nc3ccc(N4CCOCC4)cc3)o2)c1Cl	-1.5	23.2*	7.0	-8.4	-2.4	>50
Cc1ccc2nc(N3CCN(Cc4nnnn4Cc4ccccc4)CC3)c(C#N)cc2c1	61.7*	16.8*	25.9	-2.8	-3.2	22.1*
O=S(=O)(Nc1cccc(-n2cnnn2)c1)c1ccccc1C(F)(F)F	.	3.1	.	-0.6	1.5	.
CC1CC(Nc2cccc(O)c2)=CC(=O)O1 (stereo not given)	-2.2	?	3.2	1.0	-1.8	.
COc1ccc(-c2cc(C3CCNCC3)[nH]n2)cc1	.	-0.8	.	-2.1	-2.9	.
Cc1[nH]nc2c1C1(CCN(Cc3ccccc3)CC1)C(C#N)=C(N)O2	36.3	?	7.9	-1.0	0.1	.
COc1ccc(C(=O)Oc2c(CN3CCOCC3)cc(Cl)c3cccnc23)cc1	1.8	25.2*	3.6	2.9	-2.2	>50
CCOC(=O)c1c(NC(=O)C2CCCCC2)sc2c1CCN(CC)C2	.	20.4*	.	-1.3	0.4	>50
Cc1cccc(-c2nc(CS(=O)CC(=O)NC3CCCC(C)C3C)c(C)o2)c1 (stereo not given)	.	?	.	-1.2	-1.5	.
COC(=O)C1CN(C(=O)COc2cccc(C)c2C)c2ccccc2O1 (stereo not given)	.	0.2	.	-1.9	-3.2	.
CCSc1nnc(-c2cc(Br)ccc2N=Cc2c(C)[nH]n(-c3ccccc3)c2=O)c(=O)[nH]1	-10.0	18.3*	-0.6	-0.8	1.2	>50
CC(C)Sc1nc(N2CCOCC2)c2c3c(sc2n1)COC(C)(C)C3	-0.5	23.0*	-2.1	-2.2	-2.6	>50
Cc1ccc(N=C2NC(=O)/C(=C/C=C/c3ccco3)S2)cc1	-31.4	2.1	2.2	4.1	-0.6	.
CC(C)OC(=O)c1nnn(-c2nonc2N)c1CN1CCCCCC1	-4.5	23.5*	-3.4	-1.0	-3.7	>50
O=C(NC(NNc1ccc([N+](=O)[O-])cc1)(C(F)(F)F)C(F)(F)F)c1ccc(F)cc1	-2.1	-4.3	-3.6	-3.6	-2.0	.
CCn1c(CC(=O)Nc2ccc(C)cc2)nnc1SCC(=O)N1CCOCC1	.	0.8	.	-3.3	-4.3	.
CCOc1ccc(CN(C)CC(=O)NCc2ccccc2)cc1	-3.1	-5.2	1.2	0.4	1.2	.

Screens as filed in PubChem.
